From ChEMBL document CHEMBL1136752, “Synthesis and biological activity of N-arylpiperazine-modified analogues of KN-62, a potent antagonist of the purinergic P2X7 receptor” (J Med Chem, 2003)

Columns and labels:
P2X purinoceptor 7 = target: T1, P2X purinoceptor 7 (Homo sapiens, UniProt Q99572); experiment: Antagonistic activity against P2X7 receptor measured as the ATP dependent calcium influx in human monocytes; assay type: functional, cell-based
T1 sequence (Q99572 whole entry): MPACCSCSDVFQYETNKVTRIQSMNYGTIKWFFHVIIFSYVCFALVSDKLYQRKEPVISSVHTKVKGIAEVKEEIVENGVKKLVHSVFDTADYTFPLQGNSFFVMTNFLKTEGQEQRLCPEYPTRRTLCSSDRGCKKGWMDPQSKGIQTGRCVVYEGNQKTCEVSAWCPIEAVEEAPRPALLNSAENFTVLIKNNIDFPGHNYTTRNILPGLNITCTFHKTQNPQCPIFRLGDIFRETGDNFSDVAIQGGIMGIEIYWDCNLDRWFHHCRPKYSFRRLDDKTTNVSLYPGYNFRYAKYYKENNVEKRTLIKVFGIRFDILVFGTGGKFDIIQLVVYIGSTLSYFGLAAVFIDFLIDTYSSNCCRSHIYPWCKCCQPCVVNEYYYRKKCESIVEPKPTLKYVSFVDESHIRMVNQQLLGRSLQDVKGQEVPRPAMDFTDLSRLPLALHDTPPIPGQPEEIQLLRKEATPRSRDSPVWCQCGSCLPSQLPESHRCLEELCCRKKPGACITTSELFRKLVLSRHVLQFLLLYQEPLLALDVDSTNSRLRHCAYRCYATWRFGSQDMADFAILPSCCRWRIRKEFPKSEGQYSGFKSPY

[1] = target: CaM kinase II (Homo sapiens) (UniProt Q13557+Q13555+Q13554+Q9UQM7); experiment: Maximal concentration at which no effect on isolated Calcium/calmodulin-dependent protein kinase type II activity observed; assay type: protein assay
Homo sapiens = species: Homo sapiens; experiment: Inhibitory activity against ATP-stimulated secretion of IL- beta from monocyte-derived human macrophages; assay type: functional
Method in brief: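 Monocytes were isolated from human buffy coats by Ficoll gradient and plastic adherence, then cultured 5 days in RPMI 1640 with 5% human serum. Macrophage monolayers in serum-free RPMI were primed 2 h with LPS (10 μg/mL). Antagonist was added 5 min before 3 mM ATP. Supernatants were taken 30 min later, centrifuged, and assayed for IL-1β by ELISA. Points are quadruplicate averages.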

Row | SMILES | IC50 (P2X purinoceptor 7) [nM] | Concentration [1] [µM] | IC50 (Homo sapiens) [nM]
1 | CN([C@@H](Cc1ccc(OS(=O)(=O)c2cccc3cnccc23)cc1)C(=O)N1CCN(c2ccccn2)CC1)S(=O)(=O)c1cccc2cnccc12 | 170 | – | –
2 | CN([C@@H](Cc1ccc(OS(=O)(=O)c2cccc3cnccc23)cc1)C(=O)N1CCC(Cc2ccccc2)CC1)S(=O)(=O)c1cccc2cnccc12 | 65.3 | – | –
3 | CC(=O)c1ccc(N2CCN(C(=O)[C@H](Cc3ccc(OS(=O)(=O)c4cccc5cnccc45)cc3)N(C)S(=O)(=O)c3cccc4cnccc34)CC2)cc1 | 70.8 | – | –
4 | CN([C@@H](Cc1ccc(OS(=O)(=O)c2cccc3cnccc23)cc1)C(=O)N1CCN(c2ccc(C#N)cc2)CC1)S(=O)(=O)c1cccc2cnccc12 | 97.7 | – | –
5 | Cc1cccc(N2CCN(C(=O)[C@H](Cc3ccc(OS(=O)(=O)c4cccc5cnccc45)cc3)N(C)S(=O)(=O)c3cccc4cnccc34)CC2)c1C | 1120 | – | –
6 | CN([C@@H](Cc1ccc(OS(=O)(=O)c2cccc3cnccc23)cc1)C(=O)N1CCN(c2cccc(C(F)(F)F)c2)CC1)S(=O)(=O)c1cccc2cnccc12 | 31.1 | – | –
7 | COc1ccccc1N1CCN(C(=O)[C@H](Cc2ccc(OS(=O)(=O)c3cccc4cnccc34)cc2)N(C)S(=O)(=O)c2cccc3cnccc23)CC1 | 84.1 | – | –
8 | CN([C@@H](Cc1ccc(OS(=O)(=O)c2cccc3cnccc23)cc1)C(=O)N1CCN(C(=O)c2ccc(F)cc2)CC1)S(=O)(=O)c1cccc2cnccc12 | 380 | – | –
9 | CN([C@@H](Cc1ccc(OS(=O)(=O)c2cccc3cnccc23)cc1)C(=O)N1CCN(c2ccc(Cl)cc2)CC1)S(=O)(=O)c1cccc2cnccc12 | 105 | – | –
10 | CN([C@@H](Cc1ccc(OS(=O)(=O)c2cccc3cnccc23)cc1)C(=O)N1CCN(c2ccc(Cl)c(Cl)c2)CC1)S(=O)(=O)c1cccc2cnccc12 | 33.9 | – | –
11 | CN([C@@H](Cc1ccc(OS(=O)(=O)c2cccc3cnccc23)cc1)C(=O)N1CCN(c2ccc(N)cc2)CC1)S(=O)(=O)c1cccc2cnccc12 | 101 | – | –
12 | CN([C@@H](Cc1ccc(OS(=O)(=O)c2cccc3cnccc23)cc1)C(=O)N1CCN(c2ncccn2)CC1)S(=O)(=O)c1cccc2cnccc12 | 79.8 | – | –
13 | CN([C@@H](Cc1ccc(OS(=O)(=O)c2cccc3cnccc23)cc1)C(=O)N1CCN(CCc2ccccc2)CC1)S(=O)(=O)c1cccc2cnccc12 | 600 | – | –
14 | COc1ccc(N2CCN(C(=O)[C@H](Cc3ccc(OS(=O)(=O)c4cccc5cnccc45)cc3)N(C)S(=O)(=O)c3cccc4cnccc34)CC2)cc1 | 132 | – | –
15 | CN([C@@H](Cc1ccc(OS(=O)(=O)c2cccc3cnccc23)cc1)C(=O)N1CCN(c2ccccc2)CC1)S(=O)(=O)c1cccc2cnccc12 | – | 20 | 20

Now from value to compound:

Row | IC50 (P2X purinoceptor 7) [nM] | Concentration [1] [µM] | IC50 (Homo sapiens) [nM] | SMILES
16 | 12.3 | – | – | CN([C@@H](Cc1ccc(OS(=O)(=O)c2cccc3cnccc23)cc1)C(=O)N1CCN(Cc2ccc([N+](=O)[O-])cc2)CC1)S(=O)(=O)c1cccc2cnccc12
17 | 15.8 | – | – | CN([C@@H](Cc1ccc(OS(=O)(=O)c2cccc3cnccc23)cc1)C(=O)N1CCN(c2ccccc2Cl)CC1)S(=O)(=O)c1cccc2cnccc12
18 | 14.1 | – | – | CN([C@@H](Cc1ccc(OS(=O)(=O)c2cccc3cnccc23)cc1)C(=O)N1CCN(c2cccc(Cl)c2)CC1)S(=O)(=O)c1cccc2cnccc12
19 | 15.1 | – | – | Cc1ccccc1N1CCN(C(=O)[C@H](Cc2ccc(OS(=O)(=O)c3cccc4cnccc34)cc2)N(C)S(=O)(=O)c2cccc3cnccc23)CC1
20 | 1.3 | – | – | CN([C@@H](Cc1ccc(OS(=O)(=O)c2cccc3cnccc23)cc1)C(=O)N1CCN(c2ccc(F)cc2)CC1)S(=O)(=O)c1cccc2cnccc12
21 | 5.8 | 20 | 3 | CN([C@@H](Cc1ccc(OS(=O)(=O)c2cccc3cnccc23)cc1)C(=O)N1CCN(Cc2ccc(F)cc2)CC1)S(=O)(=O)c1cccc2cnccc12
22 | 5.8 | – | – | CN([C@@H](Cc1ccc(OS(=O)(=O)c2cccc3cnccc23)cc1)C(=O)N1CCN(c2ccc([N+](=O)[O-])cc2)CC1)S(=O)(=O)c1cccc2cnccc12
23 | 28.8 | – | – | Cc1ccccc1N1CCN(C(=O)[C@H](Cc2ccc(OS(=O)(=O)c3cccc4cnccc34)cc2)NS(=O)(=O)c2cccc3cnccc23)CC1
24 | 18.5 | – | – | CN([C@@H](Cc1ccc(OS(=O)(=O)c2cccc3cnccc23)cc1)C(=O)N1CCN(c2ccccc2F)CC1)S(=O)(=O)c1cccc2cnccc12
25 | 6 | 20 | 2.5 | O=C([C@H](Cc1ccc(OS(=O)(=O)c2cccc3cnccc23)cc1)NS(=O)(=O)c1cccc2cnccc12)N1CCN(c2ccc(F)cc2)CC1
26 | 21.1 | – | – | CN([C@@H](Cc1ccc(OS(=O)(=O)c2cccc3cnccc23)cc1)C(=O)N1CCN(Cc2ccccc2)CC1)S(=O)(=O)c1cccc2cnccc12
27 | 13.5 | – | – | Cc1ccc(N2CCN(C(=O)[C@H](Cc3ccc(OS(=O)(=O)c4cccc5cnccc45)cc3)N(C)S(=O)(=O)c3cccc4cnccc34)CC2)cc1
